The text below walks through data of ChEMBL document CHEMBL4196167, “Ansamycins with Antiproliferative and Antineuroinflammatory Activity from Moss-Soil-Derived Streptomyces cacaoi subsp. asoensis H2S5” (J Nat Prod, 2018).

The source made the active and inactive calls. The calls are words filed in the database; no cut-off is given here.

In one data set the test system is PC-3. Description: Cytotoxicity against human PC3 cells after 72 hrs by sulforhodamine B assay. It is filed as functional, cell-based. Conditions: PC-3, 72 h. Summed up: (§1)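 SRB assay. Exponentially growing cells at 2.5 × 10^4 cells/mL attached, then given fresh medium with a range of concentrations for 72 h at 37 °C; four replicate wells; 0.1% DMSO negative control, doxorubicin reference. Fixed in cold 10% TCA 1 h at 4 °C, stained with 0.4% SRB, dye dissolved in 10 mM Tris, A560; viability relative to control; IC50 from dose–response curves.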

The test system of data set [1] is HepG2. Description: Cytotoxicity against human HepG2 cells after 72 hrs by sulforhodamine B assay. It is filed as functional, cell-based. Conditions: HepG2, 72 h. The essentials:
as §1

Data set [2] has as its system HepG2. In words: Induction of apoptosis in human HepG2 cells assessed as chromatin condensation at 5 to 10 uM after 48 hrs by Hoechst 33342 staining based fluorescence microscopic analysis. It is filed as functional, cell-based. Summed up:
(§2)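 1 × 10^6 HepG2 cells on coverslips treated 48 h at 1.0, 5.0 or 10 μM; DMSO control. Fixed 30 min in 4% paraformaldehyde, Hoechst 33342 stained 10 min at room temperature in the dark, PBS-washed, nuclear morphology viewed by fluorescence microscopy.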

Data set [3] relates to HepG2. Description: Induction of apoptosis in human HepG2 cells assessed as cell shrinkage at 5 to 10 uM after 48 hrs by Hoechst 33342 staining based fluorescence microscopic analysis. It is filed as functional. The essentials: as §2
Data set [4] concerns HepG2. Description: Induction of apoptosis in human HepG2 cells assessed as early apoptotic cells at 0.5 uM after 48 hrs by annexin-V-FITC/propidium iodide staining based flow cytometry (reference value: 0.33%). It is filed as functional.
Data set [5] concerns HepG2. Description: Induction of apoptosis in human HepG2 cells assessed as late apoptotic cells at 0.5 uM after 48 hrs by annexin-V-FITC/propidium iodide staining based flow cytometry (reference value: 0.51%). It is filed as functional.
Data set [6] concerns HepG2. Description: Induction of apoptosis in human HepG2 cells assessed as necrotic cells at 0.5 uM after 48 hrs by annexin-V-FITC/propidium iodide staining based flow cytometry (reference value: 1.82%). It is filed as functional.
Data set [7] concerns HepG2. Description: Induction of apoptosis in human HepG2 cells assessed as early apoptotic cells at 1 uM after 48 hrs by annexin-V-FITC/propidium iodide staining based flow cytometry (reference value: 0.33%). It is filed as functional.
The test system of data set [8] is HepG2. Description: Induction of apoptosis in human HepG2 cells assessed as late apoptotic cells at 1 uM after 48 hrs by annexin-V-FITC/propidium iodide staining based flow cytometry (reference value: 0.51%). It is filed as functional.
Data set [9] relates to HepG2. In words: Induction of apoptosis in human HepG2 cells assessed as necrotic cells at 1 uM after 48 hrs by annexin-V-FITC/propidium iodide staining based flow cytometry (reference value: 1.82%). It is filed as functional.
In data set [10] the test system is HepG2. In words: Induction of apoptosis in human HepG2 cells assessed as early apoptotic cells at 5 uM after 48 hrs by annexin-V-FITC/propidium iodide staining based flow cytometry (reference value: 0.33%). It is filed as functional.
In data set [11] the test system is HepG2. Description: Induction of apoptosis in human HepG2 cells assessed as late apoptotic cells at 5 uM after 48 hrs by annexin-V-FITC/propidium iodide staining based flow cytometry (reference value: 0.51%). It is filed as functional.
Data set [12] relates to HepG2. In words: Induction of apoptosis in human HepG2 cells assessed as necrotic cells at 5 uM after 48 hrs by annexin-V-FITC/propidium iodide staining based flow cytometry (reference value: 1.82%). It is filed as functional.
In data set [13] the test system is HepG2. In words: Cell cycle arrest in human HepG2 cells assessed as accumulation at G1-phase at 0.5 uM after 24 hrs by propidium iodide staining based flow cytometry (reference value: 62.3%). It is filed as functional. The essentials:
(§3)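 HepG2 cells exposed 24 h to 0.5, 1.0 or 5.0 μM, with DMSO control; washed in cold PBS, fixed in ice-cold 95% ethanol at 4 °C for at least 2 h, then PI-stained 30 min at 37 °C. Cell-cycle phases read by flow cytometry on 10 000 cells per sample; three independent experiments.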

In data set [14] the test system is HepG2. Description: Cell cycle arrest in human HepG2 cells assessed as accumulation at S-phase at 0.5 uM after 24 hrs by propidium iodide staining based flow cytometry (reference value: 25.5%). It is filed as functional. Summed up:
as §3

For data set [15], the system named is HepG2. Description: Cell cycle arrest in human HepG2 cells assessed as accumulation at G2-phase at 0.5 uM after 24 hrs by propidium iodide staining based flow cytometry (reference value: 9.61%). It is filed as functional. The essentials: as §3
The subject of data set [16] is HepG2. In words: Cell cycle arrest in human HepG2 cells assessed as accumulation at G1-phase at 1 uM after 24 hrs by propidium iodide staining based flow cytometry (reference value: 62.3%). It is filed as functional. Summed up:
as §3

Data set [17] relates to HepG2. Description: Cell cycle arrest in human HepG2 cells assessed as accumulation at S-phase at 1 uM after 24 hrs by propidium iodide staining based flow cytometry (reference value: 25.5%). It is filed as functional. The essentials: as §3
Data set [18] concerns HepG2. Description: Cell cycle arrest in human HepG2 cells assessed as accumulation at G2-phase at 1 uM after 24 hrs by propidium iodide staining based flow cytometry (reference value: 9.61%). It is filed as functional. Summed up: as §3
Data set [19] relates to HepG2. Description: Cell cycle arrest in human HepG2 cells assessed as accumulation at G1-phase at 5 uM after 24 hrs by propidium iodide staining based flow cytometry (reference value: 62.3%). It is filed as functional. The essentials:
as §3

The subject of data set [20] is HepG2. In words: Cell cycle arrest in human HepG2 cells assessed as accumulation at S-phase at 5 uM after 24 hrs by propidium iodide staining based flow cytometry (reference value: 25.5%). It is filed as functional. The essentials: as §3
The subject of data set [21] is HepG2. In words: Cell cycle arrest in human HepG2 cells assessed as accumulation at G2-phase at 5 uM after 24 hrs by propidium iodide staining based flow cytometry (reference value: 9.61%). It is filed as functional. Summed up: as §3
The subject of another data set is BV-2. In words: Inhibition of LPS-induced nitric oxide production in mouse BV2 cells after 24 hrs by Griess assay. It is filed as functional, cell-based. To be noted: BV-2, 24 h. The essentials:
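BV-2 murine microglia in DMEM with 10% heat-inactivated FBS, seeded at 2 × 10^4/well and grown 24 h. Given compound at five concentrations with 1 μg/mL LPS (E. coli 0111:B4) for 24 h; quercetin reference. Supernatant nitrite measured by Griess reagents I and II at A540 against a sodium nitrite standard curve; IC50 as concentration halving NO.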

Data set [22] in a line: Cytotoxicity against LPS-induced mouse BV2 cells assessed as cell viability after 24 hrs by MTT assay. Also noted: concentration or dose not given beside the values. It is filed as cell-based, BV-2. Conditions: read-out: Activity. Summed up:
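BV-2 cells seeded at 2 × 10^3 per 100 μL and grown 24 h, then given compound at various concentrations plus LPS for 24 h; DMSO alone as negative control. MTT (5 mg/mL stock, 10 μL) added for 4 h at 37 °C, lysed overnight in SDS/[…]/HCl buffer, absorbance 570 nm.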

On to `COc1cccc2c1C(=O)c1c(O)c3c(c(O)c1C2=O)C[C@@](O)(C(=O)CO)C[C@@H]3O[C@H]1C[C@H](N)[C@H](O)[C@H](C)O1` [DOXORUBICIN], for which the IC50 was 0.8 µM in the data set with PC-3 and 0.7 µM in the data set on HepG2 [1].
With `CO[C@H]1/C=C/C=C/C=C/C[C@H](OC(=O)[C@@H](C)NC(=O)CCCC(C)C)[C@H](C)[C@@H](O)/C(C)=C\CCc2cc(O)cc(c2)NC(=O)C1`, the IC50 in the data set on PC-3 stood at 2.7 µM; in the data set with HepG2 [1], 0.1 µM; with BV-2 it was 0.09 µM. The result in the data set on HepG2 [2] and in the data set on HepG2 [3] was Active. The Activity in the data set on HepG2 [4] is on record as 5.11%; in the data set on HepG2 [5], 1.25%; in the data set on HepG2 [6] it was 1.98%; with HepG2 [7], 9.53%; with HepG2 [8], 1.66%; in the data set with HepG2 [9] it was 2.1%. In addition, the Activity with HepG2 [10] is on record as 17.63%; in the data set with HepG2 [11], 5.67%; in the data set on HepG2 [12] it was 3.66%; in the data set with HepG2 [13], 59.1%; in the data set on HepG2 [14] it was 24.7%; in the data set on HepG2 [15] it was 14.2%. For the same molecule, the Activity was found to be 37.1% with HepG2 [16]; 34.5% with HepG2 [17]; 12.4% with HepG2 [18]; 42.4% in the data set with HepG2 [19]; 38.6% in the data set on HepG2 [20]; 12.6% in the data set with HepG2 [21]. Besides, the viability at 24 h in data set [22] was found to be 83.8%.
In turn, `O=c1c(O)c(-c2ccc(O)c(O)c2)oc2cc(O)cc(O)c12` [QUERCETIN] returned an IC50 in the data set with BV-2 of 2.4 µM. The viability at 24 h in data set [22] was 99.2%.
For `CO[C@H]1/C=C/C=C/C=C/C[C@H](OC(=O)[C@@H](C)NC(=O)CCC(C)C)[C@H](C)[C@@H](O)/C(C)=C\CCc2cc(O)cc(c2)NC(=O)C1`, the IC50 in the data set on PC-3 is 4.2 µM; in the data set with HepG2 [1] it was 0.2 µM; in the data set with BV-2 it was 0.18 µM. Besides, the viability at 24 h in data set [22] came out at 82.5%.
The corresponding values for `CO[C@H]1/C=C/C=C/C=C/C[C@H](OC(=O)[C@@H](C)NC(=O)C(C)C)[C@H](C)[C@@H](O)/C(C)=C\CCc2cc(O)cc(c2)NC(=O)C1` are 4.4 µM, 0.4 µM, 2.9 µM and 85.4%.
For `CO[C@H]1/C=C/C=C/C=C/C[C@H](OC(=O)[C@@H](C)NC(=O)CC(C)C)[C@H](C)[C@@H](O)/C(C)=C\CCc2cc(O)cc(c2)NC(=O)C1`, in that order: 4.5 µM, 1 µM, 1.1 µM and 92.7%.
For `CO[C@H]1/C=C/C=C/C=C/C[C@H](O)[C@H](C)[C@@H](OC(=O)[C@@H](C)NC(=O)C2CCCCC2)/C(C)=C\CCc2cc(O)cc(c2)NC(=O)C1`, in that order: 10.2 µM, 17.6 µM, 0.3 µM and 93.1%.
With `CO[C@H]1/C=C/C=C/C=C/C[C@H](OC(=O)[C@@H](C)NC(=O)C2CCCCC2)[C@H](C)[C@@H](O)/C(C)=C\CCc2cc(O)cc(c2)NC(=O)C1` [TRIENOMYCIN A], the IC50 amounted to 0.4 µM in the data set with PC-3, 0.2 µM in the data set on HepG2 [1] and 0.02 µM in the data set on BV-2. For the same molecule, in [22], the viability at 24 h worked out at 95.2%.
In the case of `CC.CO[C@H]1/C=C/C=C/C=C/C[C@H](O)[C@H](C)[C@@H](OC(=O)[C@@H](C)NC(=O)CC(C)C)/C(C)=C\CCc2cc(O)cc(c2)NC(=O)C1`, the IC50 was determined as 11.9 µM in the data set with PC-3, 20.5 µM with HepG2 [1] and 8.3 µM in the data set on BV-2. Further, in data set [22], the viability at 24 h was 83.1%.
For `CCCC(=O)N[C@H](C)C(=O)O[C@H]1C/C=C/C=C/C=C/[C@H](OC)CC(=O)Nc2cc(O)cc(c2)CC/C=C(/C)[C@H](O)[C@H]1C`, in that order: 4.5 µM, 3 µM, 1.7 µM and 96%.
For `CCC(C)C(=O)N[C@H](C)C(=O)O[C@H]1C/C=C/C=C/C=C/[C@H](OC)CC(=O)Nc2cc(O)cc(c2)CC/C=C(/C)[C@H](O)[C@H]1C` (some centres undefined), in that order: 2.6 µM, 0.5 µM, 0.48 µM and 76.3%.
For `CO[C@H]1/C=C/C=C/C=C/C[C@H](OC(=O)[C@@H](C)NC(=O)C2=CCCCC2)[C@H](C)[C@@H](O)/C(C)=C\CCc2cc(O)cc(c2)NC(=O)C1`, in that order: 0.7 µM, 0.2 µM, 0.03 µM and 94.3%.
